This passage reports Ki and inhibition results from ChEMBL document CHEMBL1131058, “Studies on quinazolines and 1,2,4-benzothiadiazine 1,1-dioxides. 8.1, 2 synthesis and pharmacological evaluation of tricyclic fused quinazolines and 1,2,4-benzothiadiazine 1,1-dioxides as potential alpha1-adrenoceptor antagonists” (J Med Chem, 1998).

A value given as a limit tells only on which side of the number the result lay.

Assay [1] addresses T1, Adrenergic receptor alpha-2 (Rattus norvegicus, UniProt P22086+P19328+P22909).
T1 sequence (P22086 whole entry): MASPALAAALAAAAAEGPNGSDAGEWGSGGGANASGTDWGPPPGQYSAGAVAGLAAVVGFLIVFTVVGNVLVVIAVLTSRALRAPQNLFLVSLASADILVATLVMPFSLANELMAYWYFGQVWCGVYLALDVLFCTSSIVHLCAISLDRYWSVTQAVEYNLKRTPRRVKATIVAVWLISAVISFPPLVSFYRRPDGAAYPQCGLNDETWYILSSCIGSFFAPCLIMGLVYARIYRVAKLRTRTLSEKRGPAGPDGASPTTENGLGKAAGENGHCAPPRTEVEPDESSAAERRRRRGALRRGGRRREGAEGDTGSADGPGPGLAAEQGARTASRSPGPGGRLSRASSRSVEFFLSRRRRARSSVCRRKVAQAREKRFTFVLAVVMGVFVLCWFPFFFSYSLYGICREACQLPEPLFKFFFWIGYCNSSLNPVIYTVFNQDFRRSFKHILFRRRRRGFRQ
T1 sequence (P19328 whole entry): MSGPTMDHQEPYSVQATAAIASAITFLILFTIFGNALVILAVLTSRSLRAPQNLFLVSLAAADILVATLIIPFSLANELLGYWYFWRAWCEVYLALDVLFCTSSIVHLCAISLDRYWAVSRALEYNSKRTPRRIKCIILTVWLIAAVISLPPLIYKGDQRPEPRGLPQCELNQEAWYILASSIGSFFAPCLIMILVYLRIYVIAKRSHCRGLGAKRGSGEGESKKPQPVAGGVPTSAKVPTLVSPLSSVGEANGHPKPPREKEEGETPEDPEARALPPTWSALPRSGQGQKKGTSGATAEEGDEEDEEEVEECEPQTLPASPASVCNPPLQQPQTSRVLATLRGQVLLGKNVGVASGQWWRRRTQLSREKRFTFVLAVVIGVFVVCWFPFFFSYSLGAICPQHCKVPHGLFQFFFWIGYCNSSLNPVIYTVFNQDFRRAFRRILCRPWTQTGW
T1 sequence (P22909 whole entry): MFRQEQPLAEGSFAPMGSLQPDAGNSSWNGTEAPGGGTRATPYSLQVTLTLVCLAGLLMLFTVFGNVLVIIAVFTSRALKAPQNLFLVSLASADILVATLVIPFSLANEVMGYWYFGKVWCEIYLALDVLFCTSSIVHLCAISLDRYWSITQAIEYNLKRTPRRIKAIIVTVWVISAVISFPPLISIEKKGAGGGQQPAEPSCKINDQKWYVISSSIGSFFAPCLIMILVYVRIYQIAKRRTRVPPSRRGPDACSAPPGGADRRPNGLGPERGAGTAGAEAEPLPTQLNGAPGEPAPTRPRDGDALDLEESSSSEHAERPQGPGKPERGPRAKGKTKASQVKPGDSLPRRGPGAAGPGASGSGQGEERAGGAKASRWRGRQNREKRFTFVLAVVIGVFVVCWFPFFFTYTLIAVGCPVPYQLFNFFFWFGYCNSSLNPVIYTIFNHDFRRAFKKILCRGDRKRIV
As to the kind of experiment: Displacement of clonidine from Alpha-2 adrenergic receptor of rat cortical membranes. It is filed as cell membranes, Membrane. An outline of the steps: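 α2 competition binding run in triplicate with 1 nM [³H]clonidine plus 10 mM MgCl₂ in Tris pH 7.4, 30 min at room temperature. Test compounds at 1-100 µM. Nonspecific binding defined with 10 µM clonidine. Membranes collected on GF/B filters and washed twice with cold Tris. Protein 300-400 µg per assay. Ki given as mean ± SEM of 3-6 experiments.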

Assay [2] has as its target T2, Alpha-1B adrenergic receptor (Rattus norvegicus, UniProt P15823).
T2 sequence (P15823 whole entry): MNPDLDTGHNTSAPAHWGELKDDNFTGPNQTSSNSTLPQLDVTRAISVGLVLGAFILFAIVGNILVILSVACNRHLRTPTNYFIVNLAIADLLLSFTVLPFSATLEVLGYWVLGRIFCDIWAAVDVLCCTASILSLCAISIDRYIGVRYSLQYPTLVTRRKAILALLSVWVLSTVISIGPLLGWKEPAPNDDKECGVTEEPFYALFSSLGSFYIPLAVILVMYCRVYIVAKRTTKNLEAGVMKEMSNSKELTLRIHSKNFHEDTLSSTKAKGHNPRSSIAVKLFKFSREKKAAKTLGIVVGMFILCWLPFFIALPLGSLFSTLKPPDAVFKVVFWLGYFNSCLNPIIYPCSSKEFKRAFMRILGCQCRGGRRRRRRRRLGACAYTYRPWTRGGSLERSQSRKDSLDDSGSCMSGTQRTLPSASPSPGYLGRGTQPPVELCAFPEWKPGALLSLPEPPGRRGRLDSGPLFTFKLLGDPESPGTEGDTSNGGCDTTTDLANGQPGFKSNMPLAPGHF
Nature of the assay: Displacement of [3H]prazosin from Alpha-1B adrenergic receptor of rat liver membrane. In a few lines: (§1)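 Triplicate competition binding against 0.2-0.25 nM [³H]prazosin in Tris buffer pH 7.4, 30 min at room temperature. Competitor range 0.1-200 nM. Nonspecific binding defined with 10 µM phentolamine. Reaction stopped by GF/B filtration with two cold Tris washes. Membrane protein 300-400 µg per assay. Ki calculated from the data; mean ± SEM of 3-6 experiments.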
A general note: In a radioligand displacement assay an active substance lowers the binding of a labelled ligand.

Assay [3] deals with T3, Alpha-1A adrenergic receptor (Rattus norvegicus, UniProt P43140).
T3 sequence (P43140 whole entry): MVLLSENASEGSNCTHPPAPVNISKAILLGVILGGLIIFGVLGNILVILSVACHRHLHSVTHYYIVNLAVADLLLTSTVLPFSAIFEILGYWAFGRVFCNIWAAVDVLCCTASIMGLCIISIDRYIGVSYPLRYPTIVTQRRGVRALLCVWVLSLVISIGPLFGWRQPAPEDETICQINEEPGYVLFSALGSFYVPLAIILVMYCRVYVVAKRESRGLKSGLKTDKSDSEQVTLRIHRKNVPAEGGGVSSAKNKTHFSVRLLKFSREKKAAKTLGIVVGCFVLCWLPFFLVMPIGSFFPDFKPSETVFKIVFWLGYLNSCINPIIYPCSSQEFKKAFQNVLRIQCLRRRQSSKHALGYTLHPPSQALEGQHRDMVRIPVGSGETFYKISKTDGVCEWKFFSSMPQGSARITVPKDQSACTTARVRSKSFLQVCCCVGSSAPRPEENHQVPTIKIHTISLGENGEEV
As to the kind of experiment: Displacement of [3H]prazosin from Alpha-1A adrenergic receptor of rat submaxillary gland membranes. It is filed as cell membranes, Membrane. In a few lines:
as §1

For the next assay, the target named is D(3) dopamine receptor (Homo sapiens, UniProt P35462). Nature of the assay: Compound is evaluated for binding affinity towards recombinant human Dopamine receptor D3 using [3H]spiperone in CHO cells at 10 uM. It is filed as cell-based. An outline of the steps: (§2)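 Single-concentration screen at 10 µM in contract radioligand binding assays. Records whether inhibition of specific radioligand binding stayed below 50%.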

Assay [4] concerns the target T4, D(2) dopamine receptor (Homo sapiens, UniProt P14416). Nature of the assay: Compound is evaluated for binding affinity towards recombinant human Dopamine receptor D2 using [3H]spiperone in CHO cells at 10 uM. It is filed as cell-based. An outline of the steps:
as §2

The target in assay [5] is Histamine H1 receptor (Cavia porcellus) (UniProt P31389). Nature of the assay: Compound is evaluated for binding affinity towards Histamine H1 receptor using [3H]pyrilamine in guinea pig lung at 10 uM. It is filed as tissue-based. An outline of the steps: as §2
The target of assay [6] is T4, D(2) dopamine receptor. As to the kind of experiment: Compound is evaluated for binding affinity towards Dopamine receptor D2 using [3H]spiperone in CHO cells at 10 uM. Type of assay: cell-based.

Sequence of Histamine H1 receptor (Cavia porcellus) (P31389 whole entry): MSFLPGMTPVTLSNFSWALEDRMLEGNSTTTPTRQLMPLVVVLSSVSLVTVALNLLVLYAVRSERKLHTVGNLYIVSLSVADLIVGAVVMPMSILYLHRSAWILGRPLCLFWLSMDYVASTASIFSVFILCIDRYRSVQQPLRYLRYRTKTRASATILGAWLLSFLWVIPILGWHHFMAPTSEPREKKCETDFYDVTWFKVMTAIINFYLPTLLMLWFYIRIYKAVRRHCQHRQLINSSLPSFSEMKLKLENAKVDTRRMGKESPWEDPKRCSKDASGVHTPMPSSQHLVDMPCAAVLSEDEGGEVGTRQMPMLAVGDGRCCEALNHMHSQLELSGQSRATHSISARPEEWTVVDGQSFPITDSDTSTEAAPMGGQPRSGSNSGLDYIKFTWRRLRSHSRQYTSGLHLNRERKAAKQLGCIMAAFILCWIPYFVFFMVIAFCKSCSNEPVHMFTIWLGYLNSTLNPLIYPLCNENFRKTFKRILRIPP
T4 sequence (P14416 whole entry): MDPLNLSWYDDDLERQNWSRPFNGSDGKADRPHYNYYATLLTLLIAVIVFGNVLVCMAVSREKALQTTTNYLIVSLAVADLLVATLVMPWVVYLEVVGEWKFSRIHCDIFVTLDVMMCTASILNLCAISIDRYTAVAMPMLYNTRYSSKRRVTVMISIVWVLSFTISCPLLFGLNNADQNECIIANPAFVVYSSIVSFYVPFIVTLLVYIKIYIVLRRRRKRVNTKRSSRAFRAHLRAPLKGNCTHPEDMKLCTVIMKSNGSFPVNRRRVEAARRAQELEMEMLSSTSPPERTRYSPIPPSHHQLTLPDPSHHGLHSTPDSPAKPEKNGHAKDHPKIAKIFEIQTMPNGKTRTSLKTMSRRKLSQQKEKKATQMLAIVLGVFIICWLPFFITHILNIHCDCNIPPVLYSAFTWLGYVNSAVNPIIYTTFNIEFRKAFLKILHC
Sequence of D(3) dopamine receptor (P35462 whole entry): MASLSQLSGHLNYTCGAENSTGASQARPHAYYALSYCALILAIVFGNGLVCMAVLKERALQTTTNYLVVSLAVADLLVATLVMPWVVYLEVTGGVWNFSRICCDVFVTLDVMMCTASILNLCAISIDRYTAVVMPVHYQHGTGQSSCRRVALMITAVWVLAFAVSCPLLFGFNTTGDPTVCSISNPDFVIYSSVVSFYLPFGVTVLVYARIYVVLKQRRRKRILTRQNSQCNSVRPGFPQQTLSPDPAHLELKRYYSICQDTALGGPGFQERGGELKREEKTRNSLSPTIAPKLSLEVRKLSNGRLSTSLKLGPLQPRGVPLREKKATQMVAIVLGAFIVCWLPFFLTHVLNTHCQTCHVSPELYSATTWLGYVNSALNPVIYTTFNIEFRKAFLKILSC

Take `COc1ccccc1N1CCN(C[C@H]2CN=C3c4ccccc4NC(=O)N32)CC1`: the Ki – broadly, a measure of affinity in units of concentration, obtained from inhibition or displacement – in assay [1] stood at 183 nM; in assay [2] it was 0.42 nM; in assay [3], 0.23 nM.
As for `COc1ccccc1N1CCN(C[C@@H]2CN=C3c4ccccc4N=C(SC)N32)CC1`, the values for the Ki in assay [1], in assay [2] and in assay [3] were 9000 nM, 667 nM and 122 nM, respectively.
On to `COc1ccccc1N1CCN(C[C@H]2CN=C3c4ccccc4N=C(SC)N32)CC1`, for which the Ki in assay [1] was determined as 3500 nM; in assay [2], 1.4 nM; in assay [3] it was 1.5 nM.
As to `COc1ccccc1N1CCN(C[C@@H]2CN=C3c4ccccc4NC(=O)N32)CC1`, the Ki in assay [1] was above 10000 nM; in assay [2] it was 123 nM; in assay [3], 55 nM.
For `COc1ccccc1N1CCN(Cc2cn3c(O)nc4ccccc4c3n2)CC1`, the inhibition (on D(3) dopamine receptor; at D(2) dopamine receptor [4]; in assay [5]; at D(2) dopamine receptor [6]) was below 50% in each case.
For `COc1ccccc1N1CCN(CC2CN3C(=O)Nc4ccccc4C3=N2)CC1` (stereo unspecified), the inhibition on D(2) dopamine receptor [4] and at D(2) dopamine receptor [6] was below 50% throughout. Also, the Ki was 230 nM in assay [1], 5.5 nM in assay [2] and 0.65 nM in assay [3].
With `COc1ccccc1N1CCN(Cc2cnc3c4ccccc4nc(O)n23)CC1`, the inhibition (on D(3) dopamine receptor; at D(2) dopamine receptor [4]; in assay [5]; at D(2) dopamine receptor [6]) was below 50% each time.
In the case of `Oc1nc2ccccc2c2ncc(CN3CCN(c4ccccc4Cl)CC3)n12`, the inhibition (on D(3) dopamine receptor; at D(2) dopamine receptor [4]; in assay [5]) was below 50% throughout.
Take `COc1ccccc1N1CCN(CC2CN=C3c4ccccc4N=C(SC)N32)CC1` (stereo unspecified): the Ki in assay [1] is 970 nM; in assay [2] it was 3.9 nM; in assay [3] it was 0.93 nM.
